Assay results from ChEMBL document CHEMBL5724801, “EUbOPEN Chemogenomics Library - Multiplex” (2024).
Where “and” joins values, the source holds several entries; their conditions need not be identical. Equal values may be shown once.

Test system: HEK-293T
Assay: Multiplex assay against HEK293T
Assay type: toxicity, cell-based
Details: human
How it was run: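 Live cells were stained at seeding with Hoechst33342, BioTracker Green Microtubule Cytoskeleton Dye, MitoTracker Red and Annexin V Alexa Fluor 680. Following compound addition, they were imaged on a CQ1 microscope at 37°C and 5% CO2 and gated by CellPathfinder machine learning into Hoechst high-intensity objects or normal cells, with normal cells split into healthy, pyknosed or fragmented nuclei and pyknosed cells into mitotic or apoptotic. Tubulin, mitochondrial-mass and membrane-permeability phenotypes are per cents of healthy-nucleus cells.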

[1] = 12 h, 1 µM, compound concentration 1 uM
[2] = 12 h, 10 µM, compound concentration 10 uM
[3] = 24 h, 1 µM, compound concentration 1 uM
[4] = 24 h, 10 µM, compound concentration 10 uM
[5] = 48 h, 1 µM, compound concentration 1 uM
[6] = 48 h, 10 µM, compound concentration 10 uM

COc1cc(/C=C(\C#N)C(=O)Nc2nnc(C(F)(F)F)s2)ccc1OCc1ccc(C(F)(F)F)cc1C(F)(F)F
Population Apoptotic (%) [1]: 10% and 12.9%
Population Fragmented Nuclei (%) [1]: 2.37% and 4.7%
Population Hoechst High Intensity Objects (%) [1]: 0.67% and 0%
Population Membrane Permeable-Phenotype (%) [1]: 0%
Population Mitochondria Different-Phenotype (%) [1]: 45.57% and 22.22%
Population Mitotic Cells (%) [1]: 90% and 87.1%
Population Normal (%) [1]: 99.33% and 100%
Population Pyknosed Nuclei (%) [1]: 44.07% and 83.22%
Total Cell Count [1]: 297 and 149
Population Apoptotic (%) [2]: 7.56% and 15.32%
Population Fragmented Nuclei (%) [2]: 3.37% and 4.96%
Population Hoechst High Intensity Objects (%) [2]: 0%
Population Membrane Permeable-Phenotype (%) [2]: 0%
Population Mitochondria Different-Phenotype (%) [2]: 33.93% and 13.04%
Population Mitotic Cells (%) [2]: 92.44% and 84.68%
Population Normal (%) [2]: 100%
Population Pyknosed Nuclei (%) [2]: 40.07% and 78.72%
Total Cell Count [2]: 297 and 141
Population Apoptotic (%) [3]: 13% and 14.66%
Population Fragmented Nuclei (%) [3]: 1.79% and 2.79%
Population Healthy Nuclei (%) [3]: 75.89% and 32.4%
Population Hoechst High Intensity Objects (%) [3]: 0.22% and 0%
Population Membrane Permeable-Phenotype (%) [3]: 1.18% and 0%
Population Mitochondria Different-Phenotype (%) [3]: 13.82% and 22.41%
Population Mitotic Cells (%) [3]: 87% and 85.34%
Population Normal (%) [3]: 99.78% and 100%
Population Pyknosed Nuclei (%) [3]: 22.32% and 64.8%
Population Tubulin-Different-Phenotype (%) [3]: 11.47% and 13.79%
Total Cell Count [3]: 449 and 179
Population Apoptotic (%) [4]: 11.22% and 19.54%
Population Fragmented Nuclei (%) [4]: 0.62% and 1.78%
Population Healthy Nuclei (%) [4]: 79% and 46.75%
Population Hoechst High Intensity Objects (%) [4]: 0% and 0.59%
Population Membrane Permeable-Phenotype (%) [4]: 0.79% and 1.27%
Population Mitotic Cells (%) [4]: 88.78% and 80.46%
Population Normal (%) [4]: 100% and 99.41%
Population Pyknosed Nuclei (%) [4]: 20.37% and 51.48%
Population Tubulin-Different-Phenotype (%) [4]: 9.47% and 5.06%
Total Cell Count [4]: 481 and 170
Population Apoptotic (%) [5]: 10.37% and 13.92%
Population Fragmented Nuclei (%) [5]: 1.93% and 3.61%
Population Healthy Nuclei (%) [5]: 85.65% and 55.67%
Population Hoechst High Intensity Objects (%) [5]: 0.09% and 1.52%
Population Membrane Permeable-Phenotype (%) [5]: 4.73% and 1.85%
Population Mitochondria Different-Phenotype (%) [5]: 13.1% and 24.07%
Population Mitotic Cells (%) [5]: 89.63% and 86.08%
Population Normal (%) [5]: 99.91% and 98.48%
Population Fragmented Nuclei (%) [6]: 1.97% and 2.88%
Population Healthy Nuclei (%) [6]: 88.86% and 79.5%
Population Hoechst High Intensity Objects (%) [6]: 0% and 2.11%
Population Membrane Permeable-Phenotype (%) [6]: 4.71% and 1.81%
Population Mitochondria Different-Phenotype (%) [6]: 9.16% and 21.72%
Population Mitotic Cells (%) [6]: 88.79% and 63.27%
Population Normal (%) [6]: 100% and 97.89%
Population Pyknosed Nuclei (%) [6]: 9.16% and 17.63%

N#Cc1ccnc(Nc2cc(C3CCN(C4COC4)CC3)cc(N3CCC(F)(F)C3)n2)c1
Population Apoptotic (%) [1]: 18.37% and 8.2%
Population Fragmented Nuclei (%) [1]: 1.49% and 2.08%
Population Healthy Nuclei (%) [1]: 25.74% and 13.19%
Population Hoechst High Intensity Objects (%) [1]: 0.98% and 0%
Population Membrane Permeable-Phenotype (%) [1]: 0%
Population Mitotic Cells (%) [1]: 81.63% and 91.8%
Population Normal (%) [1]: 99.02% and 100%
Population Pyknosed Nuclei (%) [1]: 72.77% and 84.72%
Population Tubulin-Different-Phenotype (%) [1]: 32.69% and 42.11%
Total Cell Count [1]: 204 and 144
Population Apoptotic (%) [2]: 23.38% and 27.5%
Population Fragmented Nuclei (%) [2]: 5.2% and 14.04%
Population Healthy Nuclei (%) [2]: 20.07% and 15.79%
Population Hoechst High Intensity Objects (%) [2]: 0.37% and 0.87%
Population Mitotic Cells (%) [2]: 76.62% and 72.5%
Population Normal (%) [2]: 99.63% and 99.13%
Population Pyknosed Nuclei (%) [2]: 74.72% and 70.18%
Total Cell Count [2]: 270 and 230
Population Apoptotic (%) [3]: 44.81% and 25.93%
Population Fragmented Nuclei (%) [3]: 1.81% and 1.57%
Population Hoechst High Intensity Objects (%) [3]: 0.72% and 0.78%
Population Membrane Permeable-Phenotype (%) [3]: 2.56% and 0%
Population Mitochondria Different-Phenotype (%) [3]: 41.88% and 35.29%
Population Mitotic Cells (%) [3]: 55.19% and 74.07%
Population Normal (%) [3]: 99.28% and 99.22%
Population Pyknosed Nuclei (%) [3]: 55.8% and 85.04%
Population Tubulin-Different-Phenotype (%) [3]: 49.57% and 23.53%
Total Cell Count [3]: 278 and 128
Population Apoptotic (%) [4]: 63.77% and 56.46%
Population Fragmented Nuclei (%) [4]: 4.87% and 13.57%
Population Healthy Nuclei (%) [4]: 17.6% and 19.91%
Population Hoechst High Intensity Objects (%) [4]: 0.74% and 0%
Population Membrane Permeable-Phenotype (%) [4]: 0% and 9.09%
Population Mitotic Cells (%) [4]: 36.23% and 43.54%
Population Normal (%) [4]: 99.26% and 100%
Population Pyknosed Nuclei (%) [4]: 77.53% and 66.52%
Total Cell Count [4]: 269 and 221
Population Fragmented Nuclei (%) [5]: 4.08% and 0.7%
Population Healthy Nuclei (%) [5]: 73.7% and 38.46%
Population Hoechst High Intensity Objects (%) [5]: 0.23% and 0.69%
Population Membrane Permeable-Phenotype (%) [5]: 4.31% and 3.64%
Population Mitochondria Different-Phenotype (%) [5]: 60.62% and 56.36%
Population Mitotic Cells (%) [5]: 69.39% and 90.8%
Population Normal (%) [5]: 99.77% and 99.31%
Population Pyknosed Nuclei (%) [5]: 22.22% and 60.84%
Population Apoptotic (%) [6]: 88.68% and 82.35%
Population Fragmented Nuclei (%) [6]: 5.62% and 11.71%
Population Healthy Nuclei (%) [6]: 14.98% and 13.66%
Population Hoechst High Intensity Objects (%) [6]: 0.37% and 0.49%
Population Membrane Permeable-Phenotype (%) [6]: 5% and 3.57%
Population Mitotic Cells (%) [6]: 11.32% and 17.65%
Population Normal (%) [6]: 99.63% and 99.51%
Population Pyknosed Nuclei (%) [6]: 79.4% and 74.63%
Total Cell Count [6]: 268 and 206
